Data set [1] concerns the target T1, Gonadotropin-releasing hormone receptor (Rattus norvegicus, UniProt P30969).
T1 sequence (P30969 whole entry): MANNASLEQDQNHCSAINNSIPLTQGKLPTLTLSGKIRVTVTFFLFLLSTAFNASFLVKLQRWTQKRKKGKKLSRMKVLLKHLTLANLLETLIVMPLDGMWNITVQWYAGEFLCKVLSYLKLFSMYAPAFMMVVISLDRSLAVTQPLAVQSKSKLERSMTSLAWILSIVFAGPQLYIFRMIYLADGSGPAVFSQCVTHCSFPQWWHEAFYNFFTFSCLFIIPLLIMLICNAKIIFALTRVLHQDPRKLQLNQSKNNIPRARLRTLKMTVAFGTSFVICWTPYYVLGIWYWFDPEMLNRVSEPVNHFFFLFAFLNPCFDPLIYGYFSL
The experiment in a line: Inhibitory concentration against binding of rat Gonadotropin-releasing hormone receptor using [125I]buserelin.

Data set [2] relates to CHO. The experiment in a line: In vitro inhibitory concentration against GnRH-stimulated phosphatidyl inositol hydrolysis by cloned chinese hamster ovary cells stably expressing human GnRH receptor. It is filed as functional, cell-based. Particulars: Cricetulus griseus.
Data set [3] addresses T2, Gonadotropin-releasing hormone receptor (Homo sapiens, UniProt P30968).
T2 sequence (P30968 whole entry): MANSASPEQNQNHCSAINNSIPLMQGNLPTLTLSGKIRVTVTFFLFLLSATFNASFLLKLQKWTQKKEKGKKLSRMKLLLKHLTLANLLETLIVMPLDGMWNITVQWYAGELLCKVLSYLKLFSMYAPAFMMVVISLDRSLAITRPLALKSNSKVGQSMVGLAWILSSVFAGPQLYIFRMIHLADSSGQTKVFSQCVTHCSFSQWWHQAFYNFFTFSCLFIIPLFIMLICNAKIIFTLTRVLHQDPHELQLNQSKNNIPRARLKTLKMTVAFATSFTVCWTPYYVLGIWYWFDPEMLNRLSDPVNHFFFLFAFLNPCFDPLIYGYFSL
The experiment in a line: Inhibitory concentration against binding of [125I]buserelin to human Gonadotropin-releasing hormone receptor. The procedure, abridged:
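Competitive displacement of the GnRH receptor agonist radioligand [125I]buserelin from the human GnRH receptor, with 0.1% BSA present in the binding assay.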

The nature of data set [4]: Oral bioavailability in dog. It is filed as ADME, organism-based, Canis lupus familiaris. As to conditions: in vivo.
Data set [5] is described as follows: Clearance rate in dog. It is filed as ADME, organism-based, Canis lupus familiaris. As to conditions: in vivo, read-out: Clearance rate.
The target in data set [6] is T3, Gonadotropin-releasing hormone receptor (Rattus norvegicus) (UniProt P30969).
T3 sequence (whole entry): T1 sequence (P30969 whole entry)
The experiment in a line: Inhibitory activity against binding of rat Gonadotropin-releasing hormone receptor using [125I]buserelin at 10 uM.

SMILES strings stand for the structures.

In turn, `Cc1cc(C)cc(-c2c(O)nc3cc(Cl)c([N+](=O)[O-])cc3c2OCCC2NCCCC2C)c1` (stereo not given) had an IC50 in data set [1] of 0.045 µM. That is a double-digit nanomolar value.

`Cc1cc(C)cc(-c2c(OCC[C@@H]3CCC[C@@H](C)N3)c3cc(C(=O)Nc4ccncn4)c(Cl)cc3[nH]c2=O)c1`: the figures for the IC50 in data set [2] and in data set [3] were 0.0115 µM and 0.0005 µM, respectively.

On to `Cc1cc(C)cc(-c2c(O)nc3cc(Cl)c([N+](=O)[O-])cc3c2OCCC2CCCCN2)c1` (single isomer, unassigned), for which, in data set [1], the IC50 stood at 0.01 µM.

As for `Cc1cc(-c2c(OCC[C@@H]3CCCC(C(F)(F)F)N3)c3cc(C(=O)Nc4ccncn4)c(Cl)cc3[nH]c2=O)cc(C)c1C` (stereo not given in full), the IC50 is 0.018 µM in data set [2] and 0.002 µM in data set [3]. This compound came in with a bioavailability in data set [4] of 14.6%. Further, in data set [5], the clearance turned out to be 21.6 mL/min/kg.

As to `Cc1cc(C)cc(-c2c(OCCC3CCC(C)CN3)c3cc([N+](=O)[O-])c(Cl)cc3[nH]c2=O)c1` (stereo not given), the IC50 in data set [1] amounted to 0.063 µM.

As for `Cc1cc(C)cc(-c2c(O)nc3cc(Cl)c(C(=O)Nc4ccncn4)cc3c2OCC[C@@H]2CCCCN2)c1`, the IC50 in data set [2] is 0.005 µM.

`Cc1cc(-c2c(O)nc3cc(Cl)c(C(=O)Nc4ccncn4)cc3c2OCC[C@@H]2CCCCN2)cc(C)c1C`: in data set [2], the IC50 turned out to be 0.0022 µM. Further, the bioavailability in data set [4] came to 4.4%. Moreover, in data set [5], the clearance was determined as 36.8 mL/min/kg.

The compound `Cc1cc(C)cc(-c2c(O)nc3cc(Cl)c([N+](=O)[O-])cc3c2OCCC2CCc3ccccc3N2)c1` (stereo not given) showed an inhibition in data set [6] of 85%.

Consider `CCC1CCC[C@@H](CCOc2c(-c3cc(C)cc(C)c3)c(=O)[nH]c3cc(Cl)c(C(=O)Nc4ccncn4)cc23)N1` (stereo not given in full), for which the IC50 in data set [3] was found to be 0.0057 µM. This lies in the single-digit nanomolar range.

`Cc1cc(C)cc(-c2c(OCC[C@@H]3CCC[C@H](C)N3)c3cc(C(=O)Nc4ccncn4)c(Cl)cc3[nH]c2=O)c1`: the IC50 in data set [2] turned out to be 0.0087 µM; in data set [3] it was 0.0005 µM.

Consider `Cc1cc(C)cc(-c2c(O)nc3cc(Cl)c([N+](=O)[O-])cc3c2OCC[C@@H]2CCC[C@H](C)N2)c1`, for which the IC50 in data set [1] turned out to be 0.015 µM.

With `Cc1cc(C)cc(-c2c(OCC[C@@H]3CCC[C@H](CCCc4ccccc4)N3)c3cc([N+](=O)[O-])c(Cl)cc3[nH]c2=O)c1`, the IC50 in data set [1] was determined as 0.4 µM.

In data set [1], `CC[C@H]1CCC[C@@H](CCOc2c(-c3cc(C)cc(C)c3)c(O)nc3cc(Cl)c([N+](=O)[O-])cc23)N1` showed an IC50 of 0.018 µM.

In data set [1], `Cc1cc(C)cc(-c2c(OCCC3NCCc4ccccc43)c3cc([N+](=O)[O-])c(Cl)cc3[nH]c2=O)c1` (stereo not given) returned an IC50 of 0.75 µM.

Consider `Cc1cc(C)cc(-c2c(O)nc3cc(Cl)c([N+](=O)[O-])cc3c2OCC[C@@H]2Cc3ccccc3CN2)c1`, for which, in data set [1], the IC50 came to 0.07 µM.

`Cc1cc(C)cc(-c2c(O)nc3cc(Cl)c([N+](=O)[O-])cc3c2OCCc2ccccn2)c1`: the inhibition in data set [6] worked out at 86%.

In the case of `Cc1cc(-c2c(OCC[C@@H]3CCC[C@H](C)N3)c3cc(C(=O)Nc4ccncn4)c(Cl)cc3[nH]c2=O)cc(C)c1C`, the IC50 in data set [2] came out at 0.0098 µM; in data set [3], 0.0006 µM.

The IC50 is the concentration needed to halve the response being measured. A lower IC50 goes with greater potency. The bioavailability is the share of a dose that reaches the circulation, judged against a reference dose that is usually intravenous. A lower bioavailability goes with little systemic uptake. In general, clearance refers to a measure of how efficiently the substance is removed, as volume per time. As a reminder, the inhibition is how much of the control response was suppressed. Low readings indicate a weak effect, high ones a strong effect.

(Values after ChEMBL document CHEMBL1147503, “Syntheses and structure-activity relationship studies of piperidine-substituted quinolones as nonpeptide gonadotropin releasing hormone antagonists” (Bioorg Med Chem Lett, 2004).)
